# Data published in ChEMBL document CHEMBL4513216, “Probing the Open Global Health Chemical Diversity Library for Multistage-Active Starting Points for Next-Generation Antimalarials” (ACS Infect Dis, 2020).
# Assay: Toxicity liver stage against HepG2, at 10uM
# Type: cell-based
# Design: test concentration 10 uM, cell line HepG2-A16-CD81EGFP
# Conditions: human, HepG2-A16-CD81EGFP cells; read-out: INHIBITION
# Summary of the method: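 Uninfected HepG2-A16-CD81EGFP cells, 3 × 10^3 per well, 1536-well, plated on prespotted compound at 10 μM final, parasite-free screening media added to match infected plates; puromycin 10 μM positive, DMSO 0.5% negative; run in parallel with 48 h PbLuc assay at 37 °C, 5% CO2; viability by CellTiter-Glo luminescence, normalized to controls.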
row,Structure (SMILES),cytotoxicity at 10 µM [%]
1,CN(C)C(=O)COCC1CN(Cc2ccsc2)Cc2nccn2C1 (stereo unspecified),-72.3
2,Cc1ncsc1C(=O)N(Cc1cccnc1)C1CC1,-4.84
3,Cc1ncsc1C(=O)N(C)Cc1ccsc1,-9.8
4,Cc1ccccc1CN1CCN(C(=O)c2ccn(C(C)(C)C)c2)CC1,-0.585
5,CCc1cc(N(C)Cc2ccncn2)n2nccc2n1,3.61
6,Cn1cc(Cl)cc1C(=O)N1CCCN(Cc2ccccc2)CC1,-5.19
7,Cc1nc(N2Cc3cnn(Cc4ccc(F)cc4)c3C2)no1,-3.05
8,CN(Cc1cncnc1)[C@@H]1CN(Cc2ccco2)C[C@@H]2CCCO[C@@H]21,-1.6
9,CC(C)c1nn(C)c(N(C)C)c1CNC(C)c1ccccc1F (stereo unspecified),-2.97
10,CN(C)C(=O)COC[C@]12COC[C@H]1CN(Cc1ccco1)C2,-0.522
11,O=C(c1ccnn1-c1ccc2ccccn12)N1CCCC1,-102
12,CN(C)CC1(O)CCCN(C(=O)Cc2ccc(Cl)c(Cl)c2)C1 (stereo unspecified),0.355
13,Cc1ccc(N2CCCC(N(C)c3ncnc4c3CCC4)C2)nn1 (stereo unspecified),6.86
14,CC(C)(C)C(=O)N1CC[C@@H]2[C@H](CC1)N(S(C)(=O)=O)CCS2(=O)=O,0.64
15,CN(Cc1ccc(CCC(C)(C)O)cc1)Cc1cccnc1,15
16,Cc1ccc(CCNc2ncnc3sc4c(c23)CCNC4)o1,3.94
17,Cn1cc(CN2C[C@@H]3COC[C@H](C(=O)Nc4cccnc4)[C@@H]3C2)cn1,9.34
18,CCN1CC(COC(=O)c2ccc(Br)cc2F)CC1=O (stereo unspecified),-2.45
19,NS(=O)(=O)CCNC(=O)c1cc(Br)c2c(c1)OCCO2,1.06
20,CS(=O)(=O)Cc1ccc(Cl)c(NCc2noc(C3CC3)n2)c1,6.95
21,CC(C(=O)N1CCCN(c2ccc(C#N)cc2)CC1)n1cccn1 (stereo unspecified),-3.02
22,O=C1CCNc2ccc(F)cc2CN1Cc1ccccc1,-3.03
23,O=c1ccc(-n2ccnc2)nn1CCNS(=O)(=O)c1ccc(F)c(Cl)c1,-4.39

row,Structure (SMILES),cytotoxicity at 10 µM [%]
1,COc1ccc(NC(C)c2nnnn2-c2ccccc2)cn1 (stereo unspecified),3.99
2,CC(=O)Nc1ccc(Oc2cccc(CN3CCCC3)c2)cc1,-14
3,Cc1ncc(C(=O)N2C[C@H](CO)C[C@H](CN3CCOCC3)C2)c(=O)[nH]1,-10.4
4,CC(CN1CCOCC1)n1cncc1-c1ccc2c(c1)CCCN2C (stereo unspecified),12.3
5,CC(C)[C@]1(O)CN(C(=O)C2(Cn3cccn3)CC2)C[C@H]1C,1.79
6,O=C(CCCn1cncn1)N1CCC2(CCCN(C3CCCC3)C2=O)C1 (stereo unspecified),-1.8
7,O=C(C[S+]([O-])Cc1csc(C2CCCC2)n1)Nc1ccccc1 (stereo unspecified),-42.3
8,c1ccc(-c2nnc(CN3CCCC(Cn4cncn4)C3)o2)cc1 (stereo unspecified),-7.51
9,Cn1cnnc1S(=O)(=O)C1CCN(S(=O)(=O)c2ccccc2F)CC1,-2.08
10,CNC(=O)[C@H]1C[C@@H]2CCN(c3nnc(C)s3)C[C@@H]2O1,-75.7
11,COCC[C@]1(O)CCN(Cc2nc(C)cs2)C[C@H]1C,10.5
12,CCOc1cccc(CNC(=O)C(C)(C)C#N)c1OC(F)F,-45.5
13,O=C1NCCN1C1CCN(CCOc2ccccc2F)CC1,-3.63
14,CN(C)C(=O)c1cccc(CCNS(C)(=O)=O)c1,-6.46
15,COc1cccc(-c2noc(-c3ccc(NCC(C)O)nc3)n2)c1OC (stereo unspecified),-5.82
16,O=C(c1cnccn1)N1CCC(Oc2ncccc2Cl)CC1,0.566
17,O=C(CCc1ccccc1)N1CCC(N2CCNC2=O)CC1,5.49
18,CN(C)Cc1nnc(C2CCN(c3nccc(N)n3)CC2)n1C1CC1,-1.99
19,COC(=O)N1CCC(NC(=O)Cn2cc(C)c3ccccc32)CC1,-2.37
20,COCCNC(=O)[C@H]1CN2CCC1C[C@@H]2Cn1cc(C(C)(C)C)nn1 (stereo partly specified),7.95
21,Cc1cc(N2CCC(NC(=O)CCc3cnn(C)c3)CC2)nc(C)n1,-2.01
22,COCCn1ccnc1C1CCCN(c2ncnc3c(C)csc23)C1 (stereo unspecified),2.57
23,CC(C)c1nc2n(n1)CC(Nc1ncnc3ccccc13)CC2 (stereo unspecified),-0.95

row,Structure (SMILES),cytotoxicity at 10 µM [%]
1,CN1CCC(NC(=O)C2CN(c3cncnc3)CCO2)CC1 (stereo unspecified),-32.5
2,CC(C)CC(=O)Nc1ccccc1Oc1ccsc1C(=O)O,6.2
3,COc1ccc(CCCN2C(=O)O[C@@H]3CN(C4CCOCC4)C[C@@H]32)cc1,-1.47
4,CCCNC(=O)C(C)Nc1ccc(OCC)cc1 (stereo unspecified) [PROPETAMIDE],8.84
5,CC(C)(C)c1n[nH]c(C2CN(C(=O)CCc3ccco3)CCO2)n1 (stereo unspecified),-8.24
6,CC(=O)Nc1ccc(OCc2noc(C(=O)N3CCCC3)n2)cc1,-12.3
7,CCN(Cc1ccc(S(C)(=O)=O)cc1)Cc1nc(COC)no1,-10.8
8,COc1cccc(CN2CCc3nc(C(N)=O)sc3CC2)c1,-3.79
9,Cn1cc(S(=O)(=O)Nc2ccc3[nH]c(C4CCC4)nc3c2)cn1,-8.36
10,O=C(Cc1cnc(-n2cccc2)s1)NCCCO,-3.14
11,COCCCNc1c(-c2ccc(C)cc2)c(=O)c1=O,12.5
12,CCn1nc(C)c(CCNC(=O)C2CCCN(C(=O)N(C)C)C2)c1C (stereo unspecified),0.874
13,COCCN1CCCC2(CCN(c3cc(C)c(C#N)c(C)n3)C2)C1=O (stereo unspecified),2.7
14,O=C(CC1CCCC1)N1CCOC(c2nc(-c3ncccn3)no2)C1 (stereo unspecified),-13.2
15,CCn1nc(C)c(CNC(=O)NCC(C)(O)c2ccco2)c1C (stereo unspecified),-10.8
16,CN(C)C(=O)CNC(=O)CCn1ncc2c(Cl)cccc21,-4.84
17,CC(NC(=O)CNc1cc2c(cc1Cl)NC(=O)CO2)c1ccco1 (stereo unspecified),-0.0162
18,O=c1c2ccccc2nc2n1C(CSc1ccc(F)cc1)CN2 (stereo unspecified),11.2
19,CNC(=O)CCNC(=O)Nc1cccc(Cl)c1SC(F)F,1.29
20,NC(=O)c1nc2c(s1)CCN(C(=O)Nc1cccc(Cl)c1)CC2,6.64
21,CS(=O)(=O)c1cccc(C(=O)NCc2nc3cc(F)ccc3[nH]2)c1,12.2
22,Cn1ccnc1CC1CCCN(C(=O)NCCOc2cccnc2)C1 (stereo unspecified),-5.19
23,CCc1ccc2nc(C)cc(C(=O)NC3CCC(=O)N(C)C3)c2c1 (stereo unspecified),-5.85

row,Structure (SMILES),cytotoxicity at 10 µM [%]
1,O=C(c1cccs1)N1CCC2(C1)c1ccccc1S(=O)(=O)N2CC1CC1 (stereo unspecified),-4.27
2,COc1cc(Cl)ccc1CNC(=O)N(C)C(C)CS(C)(=O)=O (stereo unspecified),-50.1
3,CN(Cc1ccco1)C(=O)C1CCCc2ccccc21 (stereo unspecified),3.68
4,Cc1ncncc1C(=O)N1CCOC(C(=O)NC2CCCC2)C1 (stereo unspecified),-4.23
5,O=C(Cc1cnc(-c2c(Cl)cccc2Cl)s1)N1CCOCC1,3.29
6,Cc1nc(C2CCCN(C(=O)c3ccc(N4CCCC4)nc3)C2)no1 (stereo unspecified),-3.06
7,Cc1nc(CCN2CCC(Oc3ccccc3F)CC2)c(C)s1,7.08
8,CC(C)N(C)Cc1cn2c(n1)CN(C(=O)c1ccc[nH]1)CC2,-73.2
9,CC(C)n1cnnc1CN(C)C(=O)C1CCCN(CC(N)=O)C1 (stereo unspecified),1.05
10,CN(Cc1cccc(C#N)c1)Cn1nc(C(C)(C)C)ccc1=O,-1.64
11,Cc1cc2c(=O)n3c(nc2s1)CCN(Cc1ccncc1)CC3,10.9
12,CCn1c(C2CCCN2Cc2noc(C(C)(C)C)n2)nc2ccccc21 (stereo unspecified),3.18
13,Cc1cccc(C2(CNC(=O)c3ccnc(N(C)C)c3)CCOCC2)c1,2.85
14,CCS(=O)(=O)N1C[C@@H](OCc2ccccn2)[C@@H]2OCCC[C@@H]21,-2.31
15,COc1cc(CNC(=O)Nc2nnc(C(C)C)s2)ccc1O,-2.22
16,CCS(=O)(=O)N1C[C@H]2CN(CC3CC3)C(=O)[C@H]2C1,0.797
17,CCn1c(N)nc2cc(C(=O)NCCCc3ccccn3)cnc21,-7.38
18,CCn1cc(CN2CCCN(C(=O)c3cccn3C)CC2)cn1,-5.85
19,CCNC(=O)c1ccc(NC(=O)N(C)Cc2cccn2C)c(C)c1,-0.132
20,CN(Cc1cnn(C)c1)CC1CCCN1c1cccnn1 (stereo unspecified),-1.07
21,Cc1ccc(C2CSCCN2C(=O)c2cnsn2)o1 (stereo unspecified),5.11
22,CCC(C(=O)NCc1csc(N2CCOCC2)n1)n1cccn1 (stereo unspecified),-2.88
23,CCc1ccc(CNC(=O)CCNc2ncccn2)s1,3.73

row,Structure (SMILES),cytotoxicity at 10 µM [%]
1,CC(C)CC(=O)Nc1cc(C(=O)N(C)C(C)C)ccc1Cl,-7.62
2,Cc1ccc(C(=O)NC2CCN(Cc3cccc4c3OCCO4)CC2)s1,-4.8
3,CC(NC(=O)CCOc1cccc(F)c1)c1nnc2n1CCC2 (stereo unspecified),-14.1
4,CC[S+]([O-])CCc1nc(CC(C)C)nn1-c1ccc2c(c1)OCCO2 (stereo unspecified),4.24
5,CCOc1ccc(N2CCCN=C2NC(=O)c2cccc(C)c2)cc1,1.61
6,O=C(O)CN1CCC(C(F)(F)F)CC1,17.2
7,O=C(c1cnc(O)cn1)N(Cc1ccsc1)CC1CCCO1 (stereo unspecified),3.7
8,Cc1nnc(N2C[C@H](OCCCn3cccn3)[C@H]3OCCC[C@H]32)s1,13.8
9,CCNC(=O)NCc1nn(CCN2CCCC2)c(=O)c2ccccc12,-3.85
10,CN1C(=O)CCC12CCC(NCc1ccsc1)CC2 (stereo unspecified),3.56
11,CCC1CN(C(=O)c2ccc(O)cn2)CCC(=O)N1Cc1ccccc1 (stereo unspecified),8.5
12,CC(=O)N1CCCCC12CCCN(Cc1ccco1)C2 (stereo unspecified),4.59
13,CCCSc1ncc(-c2nccn2CCO)cn1,-12.9
14,N#CC1(NC(=O)CN2CCc3c(ncn3C3CC3)C2)CCCC1,12.1
15,Cc1occc1C(=O)N1CCCS1(=O)=O,-11
16,O=C1CC2(CCN(c3nccc(-c4cc(C(=O)O)ccn4)n3)CC2)CN1,2.16
17,Cc1ccc(NC(=O)N2CCN(Cc3ccccn3)CC2)cc1Cl,-7.21
18,COc1ccccc1-c1noc(CN2CCCC2Cn2cccn2)n1 (stereo unspecified),-8.95
19,COCCCN1CCN(CCOC)C(C)C1 (stereo unspecified),-13.4
